From ChEMBL document CHEMBL1140686, “Indanylacetic acids as PPAR-delta activator insulin sensitizers” (Bioorg Med Chem Lett, 2007)
Activity calls are given as the source filed them. The calls are words filed in the database; no cut-off is given here.

Columns and labels:
[1] = molecular target: T1, Peroxisome proliferator-activated receptor alpha (Homo sapiens, UniProt Q07869); test: (§1) Agonist activity at PPARalpha by FRET assay; assay type: functional
T1 sequence (Q07869 whole entry): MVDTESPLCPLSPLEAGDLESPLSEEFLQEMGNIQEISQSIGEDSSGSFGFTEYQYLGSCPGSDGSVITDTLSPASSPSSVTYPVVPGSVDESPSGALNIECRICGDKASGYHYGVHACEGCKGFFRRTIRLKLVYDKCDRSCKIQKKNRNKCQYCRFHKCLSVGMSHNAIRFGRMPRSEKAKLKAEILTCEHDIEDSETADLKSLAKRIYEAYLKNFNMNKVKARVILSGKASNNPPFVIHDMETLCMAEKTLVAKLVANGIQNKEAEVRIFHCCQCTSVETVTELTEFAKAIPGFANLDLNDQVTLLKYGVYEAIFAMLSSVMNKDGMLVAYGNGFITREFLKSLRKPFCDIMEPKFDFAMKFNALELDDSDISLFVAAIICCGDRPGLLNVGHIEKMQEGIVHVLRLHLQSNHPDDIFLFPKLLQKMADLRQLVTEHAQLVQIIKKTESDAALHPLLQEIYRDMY
Summary of the method: (§2)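 FRET coactivator-recruitment assay run with the PPAR-δ ligand binding domain (GST-tagged human PPAR-δ LBD) and separately with the PPAR-α ligand binding domain. Compounds were incubated with europium-labelled anti-GST antibody, biotinylated TRAP220 coactivator protein and streptavidin-labelled APC. Read in a fluorimeter at excitation 340 nm and emission 615 and 665 nm.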

3T3-L1 = test: Induction of insulin receptor in mouse 3T3L1 cells assessed as insulin sensitizing activity; assay type: functional, cell-based; settings: for EC50: Mus musculus, 3T3-L1
Summary of the method: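 3T3-L1 preadipocytes grown about 1 week to 2 days post-confluence, then exposed 2 days to compound plus 0.5 µM IGF-1 in DMEM/10% FBS/2 mM glutamine/pen-strep, then 4 days in plain medium. Cells bound 0.1 nM [125I]insulin ± 100 nM unlabeled insulin for 1 h at room temperature, were washed and lysed in 1 N NaOH, then gamma-counted. EC50 taken where a plateau was reached; percent maximal stimulation recorded.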

[2] = molecular target: T2, Peroxisome proliferator-activated receptor alpha (Homo sapiens) (UniProt Q07869); test: as §1; assay type: functional; summary of the method: as §2
T2 sequence (whole entry): T1 sequence (Q07869 whole entry)

Mus musculus [3] = test: Reduction in blood glucose level in db/db mouse at 10 mg/kg, po; assay type: functional, organism-based; design: dose 10 mg/kg
Mus musculus [4] = test: Increase in serum HDL level in hApoA1 mouse model at 10 mg/kg, po; assay type: functional
Mus musculus [5] = test: Decrease in serum triglyceride level in hApoA1 mouse model at 10 mg/kg, po; assay type: functional; design: scale not given: the % may be the effect or the level left
Homo sapiens = species: Homo sapiens; test: Selectivity for PPARdelta over PPARalpha; summary of the method: as §2
[6] = molecular target: Peroxisome proliferator-activated receptor delta (Homo sapiens) (UniProt Q03181); test: Agonist activity at GST-tagged human PPARdelta by FRET assay
Mus musculus [7] = test: Reduction in blood glucose level in db/db mouse at 3 mg/kg, po; assay type: functional, organism-based; design: dose 3 mg/kg
Mus musculus [8] = test: Increase in serum HDL level in hApoA1 mouse model at 30 mg/kg, po; assay type: functional
Mus musculus [9] = test: Decrease in serum triglyceride level in hApoA1 mouse model at 30 mg/kg, po; assay type: functional; design: scale not given: the % may be the effect or the level left

Peroxisome proliferator-activated receptor delta (Homo sapiens), sequence (Q03181 whole entry, looked up): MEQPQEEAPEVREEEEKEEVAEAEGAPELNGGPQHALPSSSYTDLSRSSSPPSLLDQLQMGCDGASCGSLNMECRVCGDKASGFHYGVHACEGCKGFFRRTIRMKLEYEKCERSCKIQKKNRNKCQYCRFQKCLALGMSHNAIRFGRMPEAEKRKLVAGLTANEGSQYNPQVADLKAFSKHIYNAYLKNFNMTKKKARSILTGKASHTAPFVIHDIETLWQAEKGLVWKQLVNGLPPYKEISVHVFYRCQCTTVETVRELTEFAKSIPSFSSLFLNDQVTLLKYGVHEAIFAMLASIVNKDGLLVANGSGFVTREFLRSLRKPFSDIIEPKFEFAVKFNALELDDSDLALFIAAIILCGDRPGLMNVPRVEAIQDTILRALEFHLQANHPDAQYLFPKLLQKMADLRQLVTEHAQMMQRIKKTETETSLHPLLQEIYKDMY

Row | SMILES | EC50 [1] [nM] | EC50 (3T3-L1) [nM] | other results
1 | CCc1ccc(-c2nc(CCOc3ccc4c(c3)CC[C@H]4CC(=O)O)c(CC)o2)cc1 | 2530 | 35 | –
2 | Cc1oc(-c2ccccc2)nc1CCOc1ccc2c(c1)CC(C)C2CC(=O)O (centres undefined) | 7470 | 5440 | Activity [2]: 11%; Activity (3T3-L1): 58%
3 | Cc1ccc(-c2nc(CCOc3ccc4c(c3)CC[C@H]4CC(=O)O)c(C)o2)cc1 | 444 | 24 | –
4 | CN(CCOc1ccc(CC2SC(=O)NC2=O)cc1)c1ccccn1 (centres undefined) | – | – | Activity (Mus musculus [3]): Active
5 | Cc1sc(-c2ccc(Cl)cc2)nc1CCOc1ccc2c(c1)CC[C@H]2CC(=O)O | 10000 | 970 | –
6 | Cc1oc(-c2ccccc2)nc1CCOc1ccc2c(c1)OCC2CC(=O)O (centres undefined) | 10000 | – | Activity [2]: 15%
7 | CCc1oc(-c2ccc(C)cc2)nc1CCOc1ccc2c(c1)CC[C@H]2CC(=O)O | 1020 | 30 | –
8 | Cc1oc(-c2ccc(F)cc2)nc1CCOc1ccc2c(c1)CC[C@H]2CC(=O)O | 504 | 354 | –
9 | Cc1sc(-c2ccc(OC(F)(F)F)cc2)nc1CCOc1ccc2c(c1)CC[C@H]2CC(=O)O | 7940 | 225 | –
10 | COc1cccc(-c2nc(CCOc3ccc4c(c3)CC[C@H]4CC(=O)O)c(C)o2)c1 | 1890 | 82 | –
11 | Cc1cccc(-c2nc(CCOc3ccc4c(c3)CC[C@H]4CC(=O)O)c(C)o2)c1 | 1150 | 101 | –
12 | Cc1cc(SCc2sc(-c3ccc(C(F)(F)F)cc3)nc2C)ccc1OCC(=O)O [GW501516] | – | – | Activity (Mus musculus [4]): 30%; Activity (Mus musculus [5]): 33%
13 | CCCc1oc(-c2ccccc2)nc1CCOc1ccc2c(c1)CC[C@H]2CC(=O)O | 10000 | 3000 | Activity (3T3-L1): 32%
14 | CCC(C(=O)O)C1CCc2cc(OCCc3nc(-c4ccccc4)oc3C)ccc21 (centres undefined) | 130 | – | Ratio EC50 (Homo sapiens): 0.22
15 | Cc1sc(-c2ccc(F)cc2)nc1CCOc1ccc2c(c1)CC[C@H]2CC(=O)O | 2270 | 544 | –
16 | COC(C(=O)O)C1CCc2cc(OCCc3nc(-c4ccccc4)oc3C)ccc21 (centres undefined) | – | – | Ratio EC50 (Homo sapiens): 0.15
17 | Cc1oc(-c2ccc(C#N)cc2)nc1CCOc1ccc2c(c1)CC[C@H]2CC(=O)O | 9980 | 301 | –
18 | Cc1oc(-c2ccccc2)nc1CCOc1ccc2c(c1)CCC2C(C)C(=O)O (centres undefined) | 220 | – | Ratio EC50 (Homo sapiens): 1.8
19 | Cc1oc(-c2ccccc2)nc1CCOc1ccc2c(c1)CCC2CC(=O)O (centres undefined) | 890 | – | Ratio EC50 (Homo sapiens): 32
20 | Cc1nc(-c2ccccc2)n(C)c1CCOc1ccc2c(c1)CC[C@H]2CC(=O)O | 10000 | 5940 | Activity (3T3-L1): 19%
21 | COc1ccc(-c2nc(CCOc3ccc4c(c3)CC[C@H]4CC(=O)O)c(C)o2)cc1 | 798 | 29 | –
22 | CCc1ccc(-c2nc(C)c(CCOc3ccc4c(c3)CC[C@H]4CC(=O)O)n2C)cc1 | 10000 | 155 | –
23 | Cc1oc(-c2ccc(-c3ccccc3)cc2)nc1CCOc1ccc2c(c1)CC[C@H]2CC(=O)O | 2720 | 45 | Activity (Mus musculus [7]): Active; Activity (Mus musculus [8]): 29%; Activity (Mus musculus [9]): 38%
24 | Cc1c(CCOc2ccc3c(c2)CC[C@H]3CC(=O)O)nc(-c2ccccc2)n1C | 10000 | 608 | Activity (3T3-L1): 55%
25 | COc1cccc(-c2nc(CCOc3ccc4c(c3)CC[C@H]4CC(=O)O)c(C)s2)c1 | 6960 | 32 | –
26 | Cc1sc(-c2ccc(-c3ccccc3)cc2)nc1CCOc1ccc2c(c1)CC[C@H]2CC(=O)O | 10000 | 270 | –
27 | Cc1sc(-c2ccc(C(C)C)cc2)nc1CCOc1ccc2c(c1)CC[C@H]2CC(=O)O | 559 | 25 | –
28 | Cc1sc(-c2cccc(F)c2)nc1CCOc1ccc2c(c1)CC[C@H]2CC(=O)O | 6530 | 140 | –
29 | Cc1oc(-c2cccc(C#N)c2)nc1CCOc1ccc2c(c1)CC[C@H]2CC(=O)O | 10000 | 164 | –

Second part, led by results:

Row | EC50 [1] [nM] | SMILES | EC50 (3T3-L1) [nM] | other results
30 | 2460 | Cc1oc(-c2ccccc2)nc1CCOc1ccc2c(c1)CC[C@H]2CC(=O)O | 231 | –
31 | 6790 | Cc1cccc(-c2nc(CCOc3ccc4c(c3)CC[C@H]4CC(=O)O)c(C)s2)c1 | 50 | –
32 | 10000 | COc1ccc(-c2nc(CCOc3ccc4c(c3)CC[C@H]4CC(=O)O)c(C)n2C)cc1 | 644 | Activity (3T3-L1): 56%
33 | 78 | CCc1ccc(-c2nc(CCOc3ccc4c(c3)CC[C@H]4CC(=O)O)c(C)o2)cc1 | 27 | –
34 | 1570 | Cc1oc(-c2cccc(Cl)c2)nc1CCOc1ccc2c(c1)CC[C@H]2CC(=O)O | 200 | –
35 | 300 | Cc1oc(-c2ccc(C(C)C)cc2)nc1CCOc1ccc2c(c1)CC[C@H]2CC(=O)O | 33 | –
36 | 3280 | COc1ccc(-c2nc(CCOc3ccc4c(c3)CC[C@H]4CC(=O)O)c(C)s2)cc1 | 166 | –
37 | 546 | Cc1oc(-c2ccc(C(C)(C)C)cc2)nc1CCOc1ccc2c(c1)CC[C@H]2CC(=O)O | – | –
38 | 10000 | Cc1oc(-c2ccccc2)nc1CCOc1ccc2c(c1)C(C)(C)CC2CC(=O)O (centres undefined) | 253 | Activity [2]: 7.5%; Activity (3T3-L1): 66%; Activity [6]: 38%
39 | 1210 | Cc1sc(-c2ccc3c(c2)OCO3)nc1CCOc1ccc2c(c1)CC[C@H]2CC(=O)O | 66 | –
40 | 1190 | Cc1oc(-c2ccc(Cl)cc2)nc1CCOc1ccc2c(c1)CC[C@H]2CC(=O)O | 212 | –
41 | 1690 | Cc1oc(-c2cccc(F)c2)nc1CCOc1ccc2c(c1)CC[C@H]2CC(=O)O | 371 | –
42 | 10000 | COc1ccc(-c2nc(C)c(CCOc3ccc4c(c3)CC[C@H]4CC(=O)O)n2C)cc1 | 5560 | Activity (3T3-L1): 41%
43 | 10000 | O=C(O)C[C@@H]1CCc2cc(OCCc3nc(-c4ccccc4)oc3CCc3ccccc3)ccc21 | > 3000 | Activity (3T3-L1): 9%
44 | 10000 | Cc1nc(-c2ccc(-c3ccccc3)cc2)n(C)c1CCOc1ccc2c(c1)CC[C@H]2CC(=O)O | 71 | –
45 | 10000 | Cc1sc(-c2ccccc2)nc1CCOc1ccc2c(c1)CC[C@H]2CC(=O)O | 267 | Activity (3T3-L1): 60%
46 | 10000 | Cc1sc(-c2ccccc2F)nc1CCOc1ccc2c(c1)CC[C@H]2CC(=O)O | 1620 | –
47 | 2190 | Cc1oc(-c2ccccc2)nc1CCOc1ccc2c(c1)CCC[C@H]2CC(=O)O | – | Activity [2]: 58%; Activity [6]: 50%
48 | 10000 | CCc1ccc(-c2nc(CCOc3ccc4c(c3)CC[C@H]4CC(=O)O)c(C)n2C)cc1 | 103 | –
49 | 10000 | CCc1oc(-c2ccccc2)nc1CCOc1ccc2c(c1)CC[C@H]2CC(=O)O | 186 | –
50 | 594 | Cc1ccc(-c2nc(CCOc3ccc4c(c3)CC[C@H]4CC(=O)O)c(C)s2)cc1 | 65 | –
51 | 10000 | Cc1sc(-c2cccc(C(F)(F)F)c2)nc1CCOc1ccc2c(c1)CC[C@H]2CC(=O)O | 45 | –
52 | 10000 | CCOc1ccc(-c2nc(CCOc3ccc4c(c3)CC[C@H]4CC(=O)O)c(C)s2)cc1 | 165 | –
53 | 10000 | Cc1c(CCOc2ccc3c(c2)CC[C@H]3CC(=O)O)nc(-c2ccc(-c3ccccc3)cc2)n1C | 54 | –
